Assay results published in ChEMBL document CHEMBL6103663, “Enhanced Cytotoxicity of [10]-Gingerol-Coumarin-Triazole Hybrid as a Theranostic Agent for Triple Negative Breast Cancer” (ACS Med Chem Lett, 2025).

What was measured:
[1] = Drug internalization in human MDA-MB-231 cells assessed as appearance of diffuse layer of green fluorescence with small clusters inside the cell at 5 uM measured after 30 mins by DAPI/FITC/TxRed/Cy5 staining based confocal microscopy; assay type: ADME; details: mda-mb-231, 0.5 h
How it was run: (§1)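 Preparation was the same: 5 μM treatment at 37 °C in duplicate, then staining with CellMask Deep Red, MitoTracker Red FM and Hoechst, and 4% PFA fixation. Confocal Airyscan imaging at 40× used a 1 AU pinhole with gated channels: DAPI 410–508, FITC 493–571, TxRed 548–620 and Cy5 638–759 nm. Z-stacks gave orthogonal views, thresholded against untreated cells. Pearson's coefficient was calculated between the FITC and TxRed channels.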

[2] = Drug internalization in human MDA-MB-231 cell mitochondria assessed as appearance of green fluorescence throughout the cell at 5 uM measured after 2 hrs by DAPI/FITC/TxRed/Cy5 staining based confocal microscopy; assay type: ADME; details: mda-mb-231, 2 h; how it was run: as §1
[3] = tested on: MDA-MB-231; assay: Cytotoxicity against human MDA-MB-231 cells measured after 48 hrs by resazurin dye based fluorescence assay; assay type: functional, cell-based; details: MDA-MB-231, 48 h
How it was run: (§2)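 MDA-MB-231 cells in Leibovitz-L15 with 10% FBS, 10^4 cells/well, were allowed to adhere for 24 h at 37 °C. They were then exposed to a halving serial dilution from 250 to 0.98 μM (DMSO ≤0.5% final). Next came 10% resazurin for 4 h at 37 °C, with fluorescence read at λex 540 and λem […] nm. Assays used six technical replicates across three experiments. Results were expressed as % cell death, and IC50 was taken from regression (four-parameter logistic).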

[4] = Drug internalization in human MDA-MB-231 cells assessed as increase in fluorescence at 5 uM measured after 30 mins by CellMask Deep Red plasma membrane/MitoTracker Red FM/Hoechst staining based fluorescence microscopy; assay type: ADME, cell-based; details: mda-mb-231, 0.5 h
How it was run: (§3)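 Cells (1.9 × 10^4/well) adhered for 24 h and were then given 5 μM compound, in duplicate at 37 °C, alongside untreated controls. They were stained with CellMask Deep Red, MitoTracker Red FM and Hoechst for 30 min at RT, then fixed in 4% PFA. Epifluorescence high-content imaging at 40× used a FITC filter with 488 nm excitation. The untreated autofluorescence mean set the threshold, and green area per cell was quantified in μm2.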

[5] = Drug internalization in human MDA-MB-231 cell mitochondria assessed as appearance of more clustered green fluorescence at 5 uM measured after 2 hrs by DAPI/FITC/TxRed/Cy5 staining based confocal microscopy; assay type: ADME; details: mda-mb-231, 2 h; how it was run: as §1
[6] = Drug internalization in human MDA-MB-231 cells assessed as appearance of small blebs colocalization with mitochondria at 5 uM measured after 1 hr by DAPI/FITC/TxRed/Cy5 staining based confocal microscopy; assay type: ADME; details: mda-mb-231, 1 h; how it was run: as §1
[7] = Drug internalization in human MDA-MB-231 cells assessed as interaction with mitochondria at 5 uM measured after 30 mins by DAPI/FITC/TxRed/Cy5 staining based confocal microscopy; assay type: ADME; details: mda-mb-231, 0.5 h; how it was run: as §1
[8] = Drug internalization in human MDA-MB-231 cells assessed as uptake in cellular perimeter at 5 uM measured after 30 mins by CellMask Deep Red plasma membrane/MitoTracker Red FM/Hoechst staining based fluorescence microscopy; assay type: ADME, cell-based; details: mda-mb-231, 0.5 h; how it was run: as §3
[9] = tested on: MDA-MB-231; assay: Cytotoxicity against human MDA-MB-231 cells measured after 24 hrs by resazurin dye based fluorescence assay; assay type: functional, cell-based; details: MDA-MB-231, 24 h; how it was run: as §2
[10] = Drug internalization in human MDA-MB-231 cells assessed as intracellular uptake at 5 uM measured after 30 mins by CellMask Deep Red plasma membrane/MitoTracker Red FM/Hoechst staining based fluorescence microscopy; assay type: ADME, cell-based; details: mda-mb-231, 0.5 h; how it was run: as §3
[11] = Drug internalization in human MDA-MB-231 cells assessed as increase in fluorescence at 5 uM measured after 1 hr by CellMask Deep Red plasma membrane/MitoTracker Red FM/Hoechst staining based fluorescence microscopy; assay type: ADME, cell-based; details: mda-mb-231, 1 h; how it was run: as §3
[12] = Potency index, ratio of Met10G IC50 to test compound IC50 for cytotoxicity against human MDA-MB-231 cells after 48 hrs; assay type: functional
[13] = Potency index, ratio of Met10G IC50 to test compound IC50 for cytotoxicity against human MDA-MB-231 cells after 24 hrs; assay type: functional
[14] = tested on: MDA-MB-231; assay: Cytotoxicity against human MDA-MB-231 cells measured after 48 hrs by MTT assay; assay type: functional, cell-based; details: MDA-MB-231, 48 h

| SMILES | Drug uptake [1] | Drug uptake [2] | IC50 [3] [µM] | Drug uptake [4] | Drug uptake [5] | Drug uptake [6] | Drug uptake [7] | Drug uptake [8] | IC50 [9] [µM] | Drug uptake [10] | Drug uptake [11] | Ratio IC50 [12] | Ratio IC50 [13] | IC50 [14] [µM] |
| --- | --- | --- | --- | --- | --- | --- | --- | --- | --- | --- | --- | --- | --- | --- |
| CCCCCCCCCC(O)CC(=O)CCc1ccc(OC)c(OC)c1 (stereo unspecified) | Active | Active | 26.9 | Active | Active | Active | Active | Active | 45.6 | Active | Not_active | – | – | – |
| CCCCCCCCC[C@H](O)CC(=O)CCc1ccc(OCCCCc2cn(CCCNC(=O)c3cc4ccc(O)cc4oc3=O)nn2)c(OC)c1 | Active | Active | 2.3 | Active | Active | Active | Active | Active | 19.1 | Active | Active | <=10 | 2 | – |
| COc1cc(Cl)ccc1OCCCCc1cn(CCCNC(=O)c2cc3ccc(O)cc3oc2=O)nn1 | Active | Active | 103 | Active | Active | Active | Active | Active | 116 | Active | Not_active | – | – | – |
| CCCCCCCCC[C@H](O)CC(=O)CCc1ccc(O)c(OC)c1 | – | – | – | – | – | – | – | – | – | – | – | – | – | 12.1 |
